Test results taken from ChEMBL document CHEMBL4145630, “Development of Highly Potent and Selective Steroidal Inhibitors and Degraders of CDK8” (ACS Med Chem Lett, 2018).

Experiments:
[1] = target: T1, Cyclin-dependent kinase 8 (Homo sapiens, UniProt P49336); assay: Inhibition of wild-type human partial length CDK8 (M1 to T360 residues) expressed in bacterial expression system at 10 uM by Kinomescan method relative to control
Outline: (§1)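 Ambit KINOMEscan binding panel run at a single 10 μM concentration; results expressed relative to control, with a 90% inhibition cutoff applied.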

[2] = target: T1, Cyclin-dependent kinase 8; assay: Inhibition of CDK8 (unknown origin)
[3] = target: T2, Serine/threonine-protein kinase Nek1 (Homo sapiens) (UniProt Q96PY6); assay: Inhibition of wild-type human partial length NEK1 (M1 to K278 residues) expressed in bacterial expression system at 10 uM by Kinomescan method relative to control; outline: as §1
T2 sequence (whole entry): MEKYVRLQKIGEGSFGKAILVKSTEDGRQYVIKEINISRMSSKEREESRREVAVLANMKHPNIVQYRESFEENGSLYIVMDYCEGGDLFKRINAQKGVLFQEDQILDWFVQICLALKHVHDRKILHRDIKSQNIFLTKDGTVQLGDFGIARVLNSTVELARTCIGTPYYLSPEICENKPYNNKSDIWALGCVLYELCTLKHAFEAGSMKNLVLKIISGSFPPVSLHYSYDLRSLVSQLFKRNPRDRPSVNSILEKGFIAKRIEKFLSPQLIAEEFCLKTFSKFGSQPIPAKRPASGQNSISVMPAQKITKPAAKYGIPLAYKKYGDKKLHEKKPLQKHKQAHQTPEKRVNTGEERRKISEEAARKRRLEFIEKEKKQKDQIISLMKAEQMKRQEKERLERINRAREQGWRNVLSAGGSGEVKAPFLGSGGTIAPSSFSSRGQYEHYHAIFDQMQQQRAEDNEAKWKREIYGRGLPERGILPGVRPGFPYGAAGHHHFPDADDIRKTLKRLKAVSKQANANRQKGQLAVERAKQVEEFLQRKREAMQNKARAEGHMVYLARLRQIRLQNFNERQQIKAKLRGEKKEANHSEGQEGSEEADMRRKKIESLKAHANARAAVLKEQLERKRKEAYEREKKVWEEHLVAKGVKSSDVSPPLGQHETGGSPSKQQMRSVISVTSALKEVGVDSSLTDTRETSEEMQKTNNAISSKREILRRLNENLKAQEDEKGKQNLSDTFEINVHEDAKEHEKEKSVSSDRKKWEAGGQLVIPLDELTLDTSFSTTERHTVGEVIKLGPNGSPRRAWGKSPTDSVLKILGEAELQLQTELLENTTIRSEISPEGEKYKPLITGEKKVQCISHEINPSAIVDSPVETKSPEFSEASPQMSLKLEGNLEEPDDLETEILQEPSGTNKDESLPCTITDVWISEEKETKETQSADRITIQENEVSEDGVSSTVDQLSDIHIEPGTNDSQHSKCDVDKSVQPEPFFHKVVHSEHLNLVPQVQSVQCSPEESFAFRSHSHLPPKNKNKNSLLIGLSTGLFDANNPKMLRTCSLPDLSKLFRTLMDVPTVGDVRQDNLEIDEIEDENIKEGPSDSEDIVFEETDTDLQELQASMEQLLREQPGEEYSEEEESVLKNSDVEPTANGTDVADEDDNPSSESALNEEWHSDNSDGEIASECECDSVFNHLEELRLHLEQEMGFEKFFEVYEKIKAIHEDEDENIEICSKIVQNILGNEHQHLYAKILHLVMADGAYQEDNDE

[4] = target: 1-phosphatidylinositol 3-phosphate 5-kinase (Homo sapiens) (UniProt Q9Y2I7); assay: Inhibition of wild-type human partial length PIKFYVE (F1512 to C2098 residues) expressed in mammalian expression system at 10 uM by Kinomescan method relative to control; outline: as §1
1-phosphatidylinositol 3-phosphate 5-kinase (Homo sapiens), sequence (Q9Y2I7 whole entry, the tested form may be a part): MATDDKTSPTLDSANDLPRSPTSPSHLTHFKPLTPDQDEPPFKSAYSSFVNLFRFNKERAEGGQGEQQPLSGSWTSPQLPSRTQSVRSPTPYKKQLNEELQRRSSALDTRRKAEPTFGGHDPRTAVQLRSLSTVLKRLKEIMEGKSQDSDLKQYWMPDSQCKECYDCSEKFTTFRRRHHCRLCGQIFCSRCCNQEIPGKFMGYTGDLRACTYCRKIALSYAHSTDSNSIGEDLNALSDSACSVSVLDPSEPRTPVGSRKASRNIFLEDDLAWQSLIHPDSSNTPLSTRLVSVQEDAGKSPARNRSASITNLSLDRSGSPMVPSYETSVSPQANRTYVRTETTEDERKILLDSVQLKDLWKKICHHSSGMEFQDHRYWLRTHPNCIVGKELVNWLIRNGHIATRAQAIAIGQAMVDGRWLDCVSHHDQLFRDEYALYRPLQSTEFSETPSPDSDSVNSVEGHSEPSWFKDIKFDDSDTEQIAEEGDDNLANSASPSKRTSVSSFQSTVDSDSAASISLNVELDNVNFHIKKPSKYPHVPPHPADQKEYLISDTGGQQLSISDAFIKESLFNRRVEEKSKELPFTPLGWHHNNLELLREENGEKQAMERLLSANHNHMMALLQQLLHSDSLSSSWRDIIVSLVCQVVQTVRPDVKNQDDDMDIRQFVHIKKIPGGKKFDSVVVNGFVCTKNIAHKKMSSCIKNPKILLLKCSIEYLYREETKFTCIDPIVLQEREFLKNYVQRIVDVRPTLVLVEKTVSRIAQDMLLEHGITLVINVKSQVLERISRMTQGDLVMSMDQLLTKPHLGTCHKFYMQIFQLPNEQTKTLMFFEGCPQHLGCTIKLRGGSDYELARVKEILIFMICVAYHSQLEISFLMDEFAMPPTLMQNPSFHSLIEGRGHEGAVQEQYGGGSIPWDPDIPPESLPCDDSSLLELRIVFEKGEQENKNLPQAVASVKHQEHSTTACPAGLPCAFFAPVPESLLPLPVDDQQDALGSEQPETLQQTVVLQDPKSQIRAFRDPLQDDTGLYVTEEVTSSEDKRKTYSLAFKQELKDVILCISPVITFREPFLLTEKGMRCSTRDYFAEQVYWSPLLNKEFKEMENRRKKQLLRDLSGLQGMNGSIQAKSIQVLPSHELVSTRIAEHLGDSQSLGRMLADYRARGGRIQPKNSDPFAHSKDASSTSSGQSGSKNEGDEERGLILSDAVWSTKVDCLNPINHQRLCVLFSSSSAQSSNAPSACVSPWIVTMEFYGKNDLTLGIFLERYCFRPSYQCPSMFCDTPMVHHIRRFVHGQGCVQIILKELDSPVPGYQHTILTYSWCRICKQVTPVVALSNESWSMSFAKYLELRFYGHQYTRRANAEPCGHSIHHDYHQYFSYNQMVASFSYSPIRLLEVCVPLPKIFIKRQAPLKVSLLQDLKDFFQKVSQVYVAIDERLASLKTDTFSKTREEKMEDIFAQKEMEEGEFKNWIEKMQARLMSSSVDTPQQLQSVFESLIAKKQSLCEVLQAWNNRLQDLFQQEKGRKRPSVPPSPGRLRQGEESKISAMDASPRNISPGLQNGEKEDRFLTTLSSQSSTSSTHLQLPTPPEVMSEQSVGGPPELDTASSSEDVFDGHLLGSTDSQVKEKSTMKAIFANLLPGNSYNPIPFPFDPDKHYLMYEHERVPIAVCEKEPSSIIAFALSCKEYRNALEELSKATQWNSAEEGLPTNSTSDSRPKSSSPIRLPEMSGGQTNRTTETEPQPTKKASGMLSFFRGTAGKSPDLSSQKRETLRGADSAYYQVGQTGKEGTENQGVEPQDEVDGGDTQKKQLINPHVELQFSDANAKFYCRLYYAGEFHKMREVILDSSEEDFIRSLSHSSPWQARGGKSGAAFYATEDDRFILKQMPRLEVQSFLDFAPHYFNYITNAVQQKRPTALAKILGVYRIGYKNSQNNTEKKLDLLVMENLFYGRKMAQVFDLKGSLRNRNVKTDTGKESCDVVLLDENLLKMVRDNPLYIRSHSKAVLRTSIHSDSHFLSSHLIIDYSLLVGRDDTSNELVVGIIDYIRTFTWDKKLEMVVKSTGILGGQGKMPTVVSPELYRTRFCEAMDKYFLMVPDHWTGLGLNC

[5] = target: T3, Cyclin-dependent kinase 19 (Homo sapiens, UniProt Q9BWU1); assay: Inhibition of human CDK19 (M1 to N360 residues) expressed in bacterial expression system by KINOMEscan assay
T3 sequence (Q9BWU1 whole entry, the tested form may be a part): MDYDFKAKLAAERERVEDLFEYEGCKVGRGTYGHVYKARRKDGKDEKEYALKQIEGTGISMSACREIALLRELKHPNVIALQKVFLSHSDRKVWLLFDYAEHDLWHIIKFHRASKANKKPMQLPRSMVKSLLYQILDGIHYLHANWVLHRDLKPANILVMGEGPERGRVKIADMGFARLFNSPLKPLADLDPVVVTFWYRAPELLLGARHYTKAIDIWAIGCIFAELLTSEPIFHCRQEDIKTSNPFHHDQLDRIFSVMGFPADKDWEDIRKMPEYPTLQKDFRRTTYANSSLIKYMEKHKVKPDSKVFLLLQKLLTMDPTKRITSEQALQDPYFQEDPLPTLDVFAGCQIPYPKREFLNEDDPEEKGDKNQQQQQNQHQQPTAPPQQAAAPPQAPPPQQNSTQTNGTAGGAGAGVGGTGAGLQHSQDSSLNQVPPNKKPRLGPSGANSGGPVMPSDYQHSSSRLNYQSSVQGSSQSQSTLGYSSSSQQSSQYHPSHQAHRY

[6] = target: T4, Serine/threonine-protein kinase Nek1 (Homo sapiens, UniProt Q96PY6); assay: Inhibition of wild-type human partial length NEK1 (M1 to K278 residues) expressed in bacterial expression system by Kinomescan method
T4 sequence (Q96PY6 whole entry): T2 sequence (whole entry)

[7] = target: T1, Cyclin-dependent kinase 8; assay: Inhibition of CDK8 in human HepG2 cells assessed as reduction in IFNgamma-induced STAT1 phosphorylation at S727 measured after 18 hrs by Western blot analysis; type: cell-based
[8] = target: T3, Cyclin-dependent kinase 19; assay: Inhibition of human CDK19 (M1 to N360 residues) expressed in bacterial expression system at 10 uM by KINOMEscan assay relative to control

T1 sequence (P49336 whole entry, the tested form may be a part): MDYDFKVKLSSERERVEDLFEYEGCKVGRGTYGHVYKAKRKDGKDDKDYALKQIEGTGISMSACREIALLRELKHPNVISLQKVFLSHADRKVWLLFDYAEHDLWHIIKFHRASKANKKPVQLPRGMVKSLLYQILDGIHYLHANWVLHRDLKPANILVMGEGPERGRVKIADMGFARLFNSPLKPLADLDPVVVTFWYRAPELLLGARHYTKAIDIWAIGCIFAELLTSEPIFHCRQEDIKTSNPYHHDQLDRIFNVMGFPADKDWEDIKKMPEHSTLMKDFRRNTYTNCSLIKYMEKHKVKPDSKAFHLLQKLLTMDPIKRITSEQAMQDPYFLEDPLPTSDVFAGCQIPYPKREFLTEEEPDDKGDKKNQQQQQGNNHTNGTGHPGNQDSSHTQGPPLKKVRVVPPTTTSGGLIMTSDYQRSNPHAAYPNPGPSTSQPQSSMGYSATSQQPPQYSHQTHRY

With `CN(C)[C@H]1CC[C@@]2(C)C(=CC[C@H]3[C@@H]4CC[C@H](c5ccc6ccncc6c5)[C@@]4(C)CC[C@@H]32)C1` the inhibition [1] was > 90%, the IC50 [2] was 0.016 µM and the inhibition [3] was > 90%. For the same compound, the inhibition [4] was > 90%, the IC50 [5] was 0.008 µM and the IC50 [6] was > 10 µM. For the same compound, the inhibition [7] was “Dose-dependent effect” and the inhibition [8] was > 90%.
